From publication PMC11956937 (bioRxiv, 2025)

Columns and labels:
human TOP3B = human TOP3B (Homo sapiens, UniProt O95985); assay: Inhibition of human TOP3B relaxation of supercoiled DNA; format: biochemical; details: for Inhibition of the DNA relaxation activity of human TOP3B: tested at up to 200 μM concentration
Method in brief: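 TOP3B (Sf9-expressed, GST/gel-filtration purified) and E. coli-expressed His-TDRD3 each at 18 nM, then DMSO or test compound, then 500 ng supercoiled pBAD/Thio plasmid; 20 mM HEPES-KOH pH 7.5, 5 mM MgCl2, 1 mM DTT, 0.1 mg/ml BSA; 37 ℃, 1 h. SDS/proteinase K stop; 1% agarose with 5 μg/mL chloroquine, SYBR Gold. Relaxed DNA gives % inhibition vs DMSO; 200 μM screen, IC50 from serial dilutions, 3–4 repeats.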

human TOP1 = molecular target: T1, human TOP1 (Homo sapiens, UniProt P11387); assay: Inhibition of human TOP1 relaxation activity; format: biochemical; details: comparison of IC50 values for TOP3B and TOP1 relaxation
T1 sequence (P11387 1-765): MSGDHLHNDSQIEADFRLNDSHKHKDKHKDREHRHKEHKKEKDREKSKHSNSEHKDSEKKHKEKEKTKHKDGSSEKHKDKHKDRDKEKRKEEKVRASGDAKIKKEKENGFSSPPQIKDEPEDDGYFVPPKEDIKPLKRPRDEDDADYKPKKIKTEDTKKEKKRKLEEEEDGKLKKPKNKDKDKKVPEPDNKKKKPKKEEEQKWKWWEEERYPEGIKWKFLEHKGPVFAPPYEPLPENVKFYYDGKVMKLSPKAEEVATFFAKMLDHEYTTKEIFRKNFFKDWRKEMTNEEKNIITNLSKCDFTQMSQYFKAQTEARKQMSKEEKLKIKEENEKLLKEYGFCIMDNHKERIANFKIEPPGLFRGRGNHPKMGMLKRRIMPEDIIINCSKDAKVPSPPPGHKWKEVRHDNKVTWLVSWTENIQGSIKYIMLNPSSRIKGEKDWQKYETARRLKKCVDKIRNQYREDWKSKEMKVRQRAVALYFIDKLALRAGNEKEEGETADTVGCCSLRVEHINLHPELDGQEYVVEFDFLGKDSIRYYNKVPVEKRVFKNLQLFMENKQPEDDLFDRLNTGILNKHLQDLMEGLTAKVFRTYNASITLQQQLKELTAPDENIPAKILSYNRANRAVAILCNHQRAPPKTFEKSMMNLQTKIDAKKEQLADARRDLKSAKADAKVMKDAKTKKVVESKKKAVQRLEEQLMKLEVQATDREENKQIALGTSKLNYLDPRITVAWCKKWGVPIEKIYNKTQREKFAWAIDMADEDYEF
Method in brief: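 Recombinant human TOP1 expressed in S. cerevisiae EKY3, 1 unit, with 200 ng supercoiled pBAD/Thio plasmid in 10 mM Tris-HCl pH 8.0, 150 mM NaCl, 1 mM EDTA, 0.1 mM spermidine, 0.1 mg/mL BSA, 5% glycerol; 37 °C, 30 min; SDS stop. Run on 1% agarose in TAE, 20 h at 25 V; ethidium bromide stain. Remaining supercoiled DNA quantified as % inhibition vs DMSO; TOP1 IC50 compared with TOP3B IC50.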

Chain of human TOP3B (O95985 whole entry): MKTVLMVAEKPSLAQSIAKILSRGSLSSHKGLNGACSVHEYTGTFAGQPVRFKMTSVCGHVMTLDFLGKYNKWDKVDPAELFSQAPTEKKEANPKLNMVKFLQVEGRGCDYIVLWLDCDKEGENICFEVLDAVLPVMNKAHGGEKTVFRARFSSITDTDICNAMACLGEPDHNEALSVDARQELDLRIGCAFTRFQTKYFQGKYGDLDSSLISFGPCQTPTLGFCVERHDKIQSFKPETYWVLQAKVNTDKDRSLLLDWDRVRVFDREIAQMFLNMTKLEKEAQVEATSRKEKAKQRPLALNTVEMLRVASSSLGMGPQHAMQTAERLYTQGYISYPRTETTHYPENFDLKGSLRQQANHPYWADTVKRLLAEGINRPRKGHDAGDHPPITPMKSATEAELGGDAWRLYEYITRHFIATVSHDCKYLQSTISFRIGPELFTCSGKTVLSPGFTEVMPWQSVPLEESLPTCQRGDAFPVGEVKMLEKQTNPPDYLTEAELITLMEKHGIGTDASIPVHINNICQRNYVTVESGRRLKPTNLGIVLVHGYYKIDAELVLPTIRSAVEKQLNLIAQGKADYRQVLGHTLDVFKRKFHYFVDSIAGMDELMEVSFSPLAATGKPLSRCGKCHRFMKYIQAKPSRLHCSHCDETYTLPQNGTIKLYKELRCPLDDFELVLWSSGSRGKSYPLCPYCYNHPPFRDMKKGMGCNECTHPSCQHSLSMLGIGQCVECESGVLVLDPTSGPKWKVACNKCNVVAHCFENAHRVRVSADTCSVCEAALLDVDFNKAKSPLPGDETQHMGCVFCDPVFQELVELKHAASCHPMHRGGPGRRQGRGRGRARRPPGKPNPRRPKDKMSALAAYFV
Chain of human TOP3B (Q9H7E2 whole entry partner): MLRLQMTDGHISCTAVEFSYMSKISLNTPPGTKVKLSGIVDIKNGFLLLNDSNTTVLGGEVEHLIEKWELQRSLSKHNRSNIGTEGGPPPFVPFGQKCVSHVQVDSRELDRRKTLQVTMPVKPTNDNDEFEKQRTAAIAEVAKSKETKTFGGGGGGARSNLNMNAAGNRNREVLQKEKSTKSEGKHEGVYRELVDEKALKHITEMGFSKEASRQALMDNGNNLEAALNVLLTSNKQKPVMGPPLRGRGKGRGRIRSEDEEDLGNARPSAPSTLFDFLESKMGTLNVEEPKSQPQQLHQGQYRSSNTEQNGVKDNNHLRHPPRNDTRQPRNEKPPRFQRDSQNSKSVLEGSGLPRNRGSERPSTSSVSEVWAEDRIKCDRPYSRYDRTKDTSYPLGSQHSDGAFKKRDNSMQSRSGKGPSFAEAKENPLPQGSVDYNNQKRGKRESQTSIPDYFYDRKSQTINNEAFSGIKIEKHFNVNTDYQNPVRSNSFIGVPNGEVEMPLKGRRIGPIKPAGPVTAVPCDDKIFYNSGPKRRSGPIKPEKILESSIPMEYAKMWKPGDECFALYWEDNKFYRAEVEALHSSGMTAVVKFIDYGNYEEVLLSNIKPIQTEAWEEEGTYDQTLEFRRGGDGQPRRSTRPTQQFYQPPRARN

Cc1cc(Nc2ncnc3ccc(NC4=NC(C)(C)CO4)cc23)ccc1Oc1ccn2ncnc2c1 [tucatinib]
Inhibition of the DNA relaxation activity of human TOP3B (human TOP3B): Inhibition was observed only for bemcentinib

Cc1cn(-c2cc(NC(=O)c3ccc(C)c(Nc4nccc(-c5cnccn5)n4)c3)cc(C(F)(F)F)c2)cn1 [radotinib]
Inhibition of the DNA relaxation activity of human TOP3B (human TOP3B): Inhibition was observed only for bemcentinib

CN1CCN(C2CCN(C(=O)Nc3cc(Oc4ccc(NC(=O)C5(C(=O)Nc6ccc(F)cc6)CC5)c(F)c4)ccn3)CC2)CC1 [golvatinib]
Inhibition of the DNA relaxation activity of human TOP3B (human TOP3B): Inhibition was observed only for bemcentinib

Cc1cn(-c2cc(NC(=O)c3ccc(C)c(Nc4nccc(-c5cccnc5)n4)c3)cc(C(F)(F)F)c2)cn1 [nilotinib]
Inhibition of the DNA relaxation activity of human TOP3B (human TOP3B): Inhibition was observed only for bemcentinib

Nc1nc(Nc2ccc3c(c2)CC[C@@H](N2CCCC2)CC3)nn1-c1cc2c(nn1)-c1ccccc1CCC2 [bemcentinib]
IC50 (human TOP3B): 34.3 µM
Inhibition of the DNA relaxation activity of human TOP3B (human TOP3B): Inhibition was observed
Selectivity for inhibition of human TOP3B versus TOP1 (human TOP1): inhibits TOP3B with greater potency than TOP1

CNC(=O)c1cc(Oc2ccc(NC(=O)Nc3cc(C(C)(C)C)nn3-c3ccc4ncccc4c3)c(F)c2)ccn1 [rebastinib]
Inhibition of the DNA relaxation activity of human TOP3B (human TOP3B): Inhibition was observed only for bemcentinib
